From article PMC2909360 (Molecular microbiology, 2010) come the findings set out here.

Molecules are shown by their SMILES.

Experiment [1] concerns the target purified bovine cathepsin B (Bos taurus, UniProt P07688). As to the kind of experiment: Inhibition of cathepsin B, fluorogenic substrate assay. Format: biochemical. In outline: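 Pre-incubated 10 min at room temperature with increasing inhibitor concentrations, then Z-Leu-Arg-AMC added (0.25 mM final) at 30°C. Linear hydrolysis rate read for 20 min (ex 365/em 450 nm). Triplicates, mean ± SEM. IC50 from activity loss.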

The next experiment has as its system calpain. As to the kind of experiment: Inhibition of calpain. In kind it is biochemical. To be noted: data not shown.

Turning to `CC(C)C[C@H](NC(=O)N1CCOCC1)C(=O)N[C@H](/C=C/S(=O)(=O)c1ccccc1)CCc1ccccc1` [LHVS, Morpholinurea-leucine-homophenylalanine-vinylsulfone-phenyl, reference compound], the “inhibition of cathepsin B (in words)” value in experiment [1] is “targets also cathepsin B”. For the same molecule, the “inhibition of calpain (in words)” value in the experiment on calpain is listed as “targets”.
